Measurements: publication PMC10376460 (European Journal of Endocrinology, 2023)
“And” between values parts separate entries of the source, which are not always exact repeats. Identical values can stand only once. “Also recorded” adds a separate entry of the source.

Assays:
human AKR1C3 = target: T1, human AKR1C3 (Homo sapiens, UniProt P42330); test: Biochemical enzyme assay: coumberol formation from coumberone; details: read-out: IC50, inhibition of human AKR1C3 activity; coumberone 0.3 µmol/L (Km)
T1 sequence (P42330 1-323): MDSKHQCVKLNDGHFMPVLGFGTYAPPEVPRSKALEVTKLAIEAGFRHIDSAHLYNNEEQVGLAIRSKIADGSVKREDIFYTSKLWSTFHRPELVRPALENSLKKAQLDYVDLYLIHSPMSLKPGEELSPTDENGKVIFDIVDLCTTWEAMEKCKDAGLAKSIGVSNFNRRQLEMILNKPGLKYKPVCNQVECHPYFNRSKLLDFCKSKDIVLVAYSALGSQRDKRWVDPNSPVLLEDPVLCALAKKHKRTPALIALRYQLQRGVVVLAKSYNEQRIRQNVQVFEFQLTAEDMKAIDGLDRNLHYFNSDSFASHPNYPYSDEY

postmenopausal women [1] = test: Steroid assay; assay type: in vivo, human; details: 30 mg QD to 60 mg BID for 14 days
Outline: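 Postmenopausal women received test compound QD or BID, or placebo, for 14 days with 5-day follow-up. A commercial validated multiplex LC-MS/MS kit quantified 17 serum steroids at 0-48 h after dosing on day −1, day 1 and day 14, plus predose samples. Fold change was the ratio to the last pre-dose value of the period. Values below LLOQ were excluded.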

premenopausal women [2] = test: Steroid assay; assay type: in vivo, human
Outline: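 Premenopausal women, pretreatment cycle versus 28-day treatment with 60 mg QD or BID. A validated multiplex LC-MS/MS kit measured 17 serum steroids at 3- to 4-day visits, E3G-triggered visits, first bleeding days and end of treatment. LH-peak-adjusted AUCs were taken from day −5 to +10 per cycle. Cycles were compared with 90% CI and Bonferroni–Holm-adjusted P values, and values below LLOQ were excluded.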

premenopausal women [3] = test: Ovarian function assessment; assay type: in vivo, human; details: 60 mg QD or BID 28 d
Outline: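 Open-label, intraindividual comparison in 18 premenopausal women: a pretreatment cycle, then oral test compound 60 mg QD or BID for 28 days. Assessments were transvaginal ultrasound (follicle diameter, endometrial thickness), Hoogland scoring of ovarian activity, and a bleeding pattern from daily self-rated maximum bleeding intensity. FSH and LH were sampled at 3- to 4-day visits, with extra visits on urinary E3G rises.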

[4] = test system: healthy premenopausal and postmenopausal women; test: Eicosanoid; assay type: in vivo, human; details: systemic measurements
Outline: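 Plasma from postmenopausal (part A) and premenopausal (part B) women on the test compound. Eicosanoids, including prostaglandins, and polyunsaturated fatty acids were measured together by a published LC-MS/MS method. Part B sampling was at 3- to 4-day visits.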

[5] = Plasma pharmacokinetics, part A; assay type: in vivo, human
Outline: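 Postmenopausal women, randomized, double-blind, placebo-controlled (7 active, 2 placebo per step). A single dose was given, then after a 14-28 day washout 3, 30 or 90 mg QD or 60 mg BID for 14 days. Plasma parent and metabolite M-7 were sampled predose to 336 h, plus periodic predose troughs. Noncompartmental parameters, accumulation and linearity indices were derived, and steady state was judged from mean Ctrough.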

[6] = Plasma pharmacokinetics, part B; assay type: in vivo, human; details: premenopausal women
Outline: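 Premenopausal women received open-label oral test compound 60 mg QD or BID for 28 days. Plasma parent and metabolite M-7 concentrations were measured. Standard noncompartmental multiple-dose PK parameters were calculated from concentration-time data.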

postmenopausal women [7] = test: Safety assessments; assay type: in vivo, human
Outline: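 Safety covered adverse event reports, vital signs, ECGs, hematology, serum chemistry including liver function tests (transaminases, alkaline phosphatase) and urinalysis. Total serum bilirubin was followed during and after dosing against an ULN of 1.23 mg/dL. Placebo recipients were pooled, with descriptive statistics.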

AKR1C1 = details: concentrations up to 10 µM; cited from earlier work
AKR1C2 = details: concentrations up to 10 µM; cited from earlier work
AKR1C4 = details: concentrations up to 10 µM; cited from earlier work
[8] = test system: organic anion transporting polypeptide (OATP) 1B1/3 transporters; details: in vitro; cited from earlier work
[9] = test system: premenopausal women with endometriosis; details: phase 2 study; cited from earlier work
[10] = LH-peak-adjusted AUC, 60 mg once or twice daily 28 d
[11] = serum, LH-peak-adjusted (day −5 to +10), 60 mg once or twice daily 28 d
[12] = treatment vs pretreatment cycle, 60 mg once or twice daily 28 d

IC50 (human AKR1C3): 1.4 nM
RAAUC (accumulation ratio) ([5]; 60 mg BID, geometric mean/%CV): 2.32
time until PK steady-state conditions were reached (mean Ctrough) ([5]; all dose groups): 4 to 8 days
multiple-dose PK parameters compared with postmenopausal women [6]: Largely similar
SMILES: CN(CCC(=O)O)C(=O)c1ccc2c(c1)CC[C@@H]1[C@@H]2CC[C@]2(C)C(c3cncc(F)c3)=CC[C@@H]12 [BAY1128688]
serum concentrations of androsterone (postmenopausal women [1]): increased in a dose-dependent manner
changes in serum E2 (17β-estradiol) concentrations (premenopausal women [2]; 60 mg QD or BID 28 d): no concomitant changes; also recorded: no systematic changes
changes in serum progesterone concentrations (premenopausal women [2]; 60 mg QD or BID 28 d): no concomitant changes; also recorded: no systematic changes
serum testosterone, treatment cycle vs pretreatment cycle (premenopausal women [2]; 60 mg QD or BID 28 d): slightly decrease
11-Deoxycorticosterone: X-fold change from baseline, mean (premenopausal women [2]; [10]): 0.88
11-Deoxycorticosterone: X-fold change from baseline, median (premenopausal women [2]; [10]): 0.87
11-Deoxycortisol: X-fold change from baseline, mean (premenopausal women [2]; [10]): 0.85
11-Deoxycortisol: X-fold change from baseline, median (premenopausal women [2]; [10]): 0.79
17alpha-Hydroxyprogesterone: X-fold change from baseline, mean (premenopausal women [2]; [10]): 0.88
17alpha-Hydroxyprogesterone: X-fold change from baseline, median (premenopausal women [2]; [10]): 0.87
Aldosterone: X-fold change from baseline, mean (premenopausal women [2]; [10]): 1.05
Aldosterone: X-fold change from baseline, median (premenopausal women [2]; [10]): 0.94
Androstenedione: X-fold change from baseline, mean (premenopausal women [2]; [10]): 0.99
Androstenedione: X-fold change from baseline, median (premenopausal women [2]; [10]): 0.98
Androsterone: X-fold change from baseline, mean (premenopausal women [2]; [10]): 2.95
Androsterone: X-fold change from baseline, median (premenopausal women [2]; [10]): 2.42
Corticosterone: X-fold change from baseline, mean (premenopausal women [2]; [10]): 0.98
Corticosterone: X-fold change from baseline, median (premenopausal women [2]; [10]): 0.95
Cortisol: X-fold change from baseline, mean (premenopausal women [2]; [10]): 0.95
Cortisol: X-fold change from baseline, median (premenopausal women [2]; [10]): 0.92
Cortisone: X-fold change from baseline, mean (premenopausal women [2]; [10]): 0.94
Cortisone: X-fold change from baseline, median (premenopausal women [2]; [10]): 0.92
Dehydroepiandrosterone sulfate: X-fold change from baseline, mean (premenopausal women [2]; [10]): 1.11
Dehydroepiandrosterone sulfate: X-fold change from baseline, median (premenopausal women [2]; [10]): 1.12
Dehydroepiandrosterone: X-fold change from baseline, mean (premenopausal women [2]; [10]): 0.83
Dehydroepiandrosterone: X-fold change from baseline, median (premenopausal women [2]; [10]): 0.78
Dihydrotestosterone: X-fold change from baseline, mean (premenopausal women [2]; [10]): 1.52
Dihydrotestosterone: X-fold change from baseline, median (premenopausal women [2]; [10]): 1.53
Estradiol: X-fold change from baseline, mean (premenopausal women [2]; [10]): 1.06
Estradiol: X-fold change from baseline, median (premenopausal women [2]; [10]): 1.12
Estrone: X-fold change from baseline, mean (premenopausal women [2]; [10]): 1.05
Estrone: X-fold change from baseline, median (premenopausal women [2]; [10]): 1.08
Etiocholanolone: X-fold change from baseline, mean (premenopausal women [2]; [10]): 1.96
Etiocholanolone: X-fold change from baseline, median (premenopausal women [2]; [10]): 1.70
Progesterone: X-fold change from baseline, mean (premenopausal women [2]; [10]): 0.84
Progesterone: X-fold change from baseline, median (premenopausal women [2]; [10]): 0.90
Testosterone: X-fold change from baseline, mean (premenopausal women [2]; [10]): 0.86
Testosterone: X-fold change from baseline, median (premenopausal women [2]; [10]): 0.87
11-Deoxycorticosterone: Treatment period AUC (premenopausal women [2]; [11]): 1.61 nmol/day
11-Deoxycortisol: Treatment period AUC (premenopausal women [2]; [11]): 4.84 nmol/day
17alpha-Hydroxyprogesterone: Treatment period AUC (premenopausal women [2]; [11]): 42.5 nmol/day
Aldosterone: Treatment period AUC (premenopausal women [2]; [11]): 3.17 nmol/day
Androstenedione: Treatment period AUC (premenopausal women [2]; [11]): 51.1 nmol/day
Androsterone: Treatment period AUC (premenopausal women [2]; [11]): 20.6 nmol/day
Corticosterone: Treatment period AUC (premenopausal women [2]; [11]): 90.6 nmol/day
Cortisol: Treatment period AUC (premenopausal women [2]; [11]): 4102 nmol/day
Cortisone: Treatment period AUC (premenopausal women [2]; [11]): 859 nmol/day
Dehydroepiandrosterone sulfate: Treatment period AUC (premenopausal women [2]; [11]): 69 510 nmol/d
Dehydroepiandrosterone: Treatment period AUC (premenopausal women [2]; [11]): 130 nmol/day
Dihydrotestosterone: Treatment period AUC (premenopausal women [2]; [11]): 10.2 nmol/day
Estradiol: Treatment period AUC (premenopausal women [2]; [11]): 7.29 nmol/day
Estrone: Treatment period AUC (premenopausal women [2]; [11]): 4.02 nmol/day
Etiocholanolone: Treatment period AUC (premenopausal women [2]; [11]): 7.01 nmol/day
Progesterone: Treatment period AUC (premenopausal women [2]; [11]): 213 nmol/day
Testosterone: Treatment period AUC (premenopausal women [2]; [11]): 9.45 nmol/day
androsterone on-treatment value, maximum (premenopausal women [2]; serum, 60 mg QD or BID): 6.36 nmol/L
11-Deoxycorticosterone: AUC difference (mixed linear model) (premenopausal women [2]; [12]): -0.308 nmol/day
11-Deoxycortisol: AUC difference (mixed linear model) (premenopausal women [2]; [12]): -0.953 nmol/day
17alpha-Hydroxyprogesterone: AUC difference (mixed linear model) (premenopausal women [2]; [12]): -5.20 nmol/day
Aldosterone: AUC difference (mixed linear model) (premenopausal women [2]; [12]): 0.0041 nmol/day
Androstenedione: AUC difference (mixed linear model) (premenopausal women [2]; [12]): -0.312 nmol/day
Androsterone: AUC difference (mixed linear model) (premenopausal women [2]; [12]): 13.5 nmol/day
Corticosterone: AUC difference (mixed linear model) (premenopausal women [2]; [12]): -17.7 nmol/day
Cortisol: AUC difference (mixed linear model) (premenopausal women [2]; [12]): -407 nmol/day
Cortisone: AUC difference (mixed linear model) (premenopausal women [2]; [12]): -55.6 nmol/day
Dehydroepiandrosterone sulfate: AUC difference (mixed linear model) (premenopausal women [2]; [12]): 9524 nmol/day
Dehydroepiandrosterone: AUC difference (mixed linear model) (premenopausal women [2]; [12]): -23.3 nmol/day
Dihydrotestosterone: AUC difference (mixed linear model) (premenopausal women [2]; [12]): 3.49 nmol/day
Estradiol: AUC difference (mixed linear model) (premenopausal women [2]; [12]): 0.343 nmol/day
Estrone: AUC difference (mixed linear model) (premenopausal women [2]; [12]): 0.139 nmol/day
Etiocholanolone: AUC difference (mixed linear model) (premenopausal women [2]; [12]): 3.47 nmol/day
Progesterone: AUC difference (mixed linear model) (premenopausal women [2]; [12]): -50.6 nmol/day
Testosterone: AUC difference (mixed linear model) (premenopausal women [2]; [12]): -1.43 nmol/day
menstrual cyclicity and ovarian function (premenopausal women [3]): not altered
participants with Hoogland score of 6 (normal ovulation) in treatment cycle (premenopausal women [3]): 14 of 18 and 14/18
impact on prostaglandins investigated [4]: no obvious impact
individual maximum increase in total serum bilirubin, fold ULN (postmenopausal women [7]; 60 mg BID, day 13): around 1.2 fold ULN
individual maximum increase in total serum bilirubin, fold ULN (postmenopausal women [7]; 90 mg QD, day 6): around 2.3 fold ULN
overall safety and tolerability (postmenopausal women [7]; 2 or 4 weeks of treatment, healthy female participants): safe and well tolerated
increases in serum bilirubin, fold above the ULN (postmenopausal women [7]; all participants except two): below 1.50 fold
changes in liver enzymes (transaminases; alkaline phosphatase) (postmenopausal women [7]; any of the participants, parts A and B): no concomitant changes
inhibition of AKR1C1 (AKR1C1): no inhibition
inhibition of AKR1C2 (AKR1C2): no inhibition
inhibition of AKR1C4 (AKR1C4): no inhibition
inhibition of OATP 1B1/3 transporters [8]: inhibitor
finding that terminated development [9]: hepatotoxicity
